Activity calls are given as the source filed them. The calls are words filed in the database; no cut-off is given here.
Key:
[1] = Antiproliferative activity against human CMS cells after 72 hrs by MTT assay; format: functional, cell-based
Outline: (§1)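 AML cell lines grown in RPMI 1640 with 10% FBS (20% for MOLM-13), 2 mM L-glutamine and penicillin/streptomycin at 37 °C, 5% CO2. Ara-C-resistant HL-60 and CMK sublines came from stepwise cytarabine selection and were kept in 600 nM or 300 nM cytarabine respectively. Cells were treated 72 h. MTT 0.05 mg/mL, 3 h at 37 °C, DMSO solubilization, absorbance at 570 nm. IC50 given ± SEM.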

U-937 [2] = assay: Induction of apoptosis in p53 null human U937 cells assessed as decrease in XIAP expression level by measuring ratio of XIAP to beta-actin level at 2 uM after 24 hrs by Western blot analysis relative to control; format: functional
Outline: (§2)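 U937 cells treated 24 h, alone or PL+SAHA. Whole-cell lysates (protease/phosphatase inhibitors) immunoblotted for γH2AX, CHK1, RAD51, Bim and XIAP. Band densitometry normalised to β-actin, then expressed as fold change relative to the untreated control.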

MV4-11 = assay: Antiproliferative activity against human MV4-11 cells after 72 hrs by MTT assay; format: functional, cell-based; details: MV4-11, 72 h
Homo sapiens = species on record: Homo sapiens; details: at 1 µM
OCI-AML-3 = assay: Antiproliferative activity against human OCI-AML3 cells after 72 hrs by MTT assay; format: functional, cell-based; details: OCI-AML-3, 72 h
CMK [3] = assay: Antiproliferative activity against Ara-C resistant human CMK cells after 72 hrs by MTT assay; format: functional, cell-based
CMK [4] = assay: Antiproliferative activity against human CMK cells after 72 hrs by MTT assay; format: functional, cell-based
MOLM-13 [5] = assay: Antiproliferative activity against human MOLM13 cells harboring wild type p53/FLT3-ITD mutant after 72 hrs by MTT assay; format: functional, cell-based; details: MOLM-13, 72 h
[6] = Antiproliferative activity against human CMY cells after 72 hrs by MTT assay; format: functional, cell-based
MCF-10A = assay: Cytotoxicity against human MCF10A cells assessed as decrease in cell viability at 0.5 to 5 uM after 24 hrs by MTT assay; format: cell-based
Outline: (§3)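 MCF-10A (DMEM/F12, 5% horse serum, hydrocortisone, cholera toxin, insulin, EGF) and U937 (RPMI 1640, 10% FBS) were exposed to 0.5–5 μM, alone or PL+SAHA 1:1, for 24 h. MTT 0.05 mg/mL, 3 h at 37 °C, DMSO solubilization, A570. Viability given as mean ± SD of four to six independent experiments. DMSO <0.1% vehicle control.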

HL-60 [7] = assay: Antiproliferative activity against human HL60 cells after 72 hrs by MTT assay; format: functional, cell-based; details: HL-60, 72 h
U-937 [8] = assay: Induction of DNA damage in p53 null human U937 cells assessed as decrease in CHK1 expression level by measuring ratio of CHK1 to beta-actin level at 2 uM after 24 hrs by Western blot analysis relative to control; format: functional; outline: as §2
U-937 [9] = assay: Induction of apoptosis in p53 null human U937 cells at 2 uM preincubated with NAC for 3 hrs followed by compound addition measured after 24 hrs by annexin V-FITC/PI staining based flow cytometry; format: functional, cell-based
Outline: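 U937 cells preincubated 3 h with 3 mM NAC or vehicle and washed with PBS to remove excess NAC. Then drug alone or with SAHA for 24 h. Apoptosis scored as % Annexin V+ by Annexin V-FITC/PI flow cytometry; vehicle DMSO < 0.1% v/v.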

HL-60 [10] = assay: Antiproliferative activity against Ara-C resistant human HL60 cells after 72 hrs by MTT assay; format: functional, cell-based; details: HL-60, 72 h
U-937 [11] = assay: Induction of DNA damage in p53 null human U937 cells assessed as increase in gammaH2AX expression level by measuring ratio of gammaH2AX to beta-actin level at 2 uM after 24 hrs by Western blot analysis relative to control; format: functional; outline: as §2
U-937 [12] = assay: Antiproliferative activity against p53 null human U937 cells after 72 hrs by MTT assay; format: functional, cell-based; details: U-937, 72 h
HL-60 [13] = assay: Antiproliferative activity against human HL60 cells after 72 hrs in presence of SAHA by MTT assay; format: functional, cell-based; details: HL-60, 72 h; outline: as §1
U-937 [14] = assay: Induction of DNA damage in p53 null human U937 cells at 2 uM after 20 hrs by SYBR gold staining based alkaline comet assay; format: functional, cell-based
Outline: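 U937 cells treated 20 h with SAHA and PL alone or combined (16 h for hybrids). Alkaline single-cell gel electrophoresis, SYBR Gold staining, microscopy. Median % DNA in tail from 4 replicate gels ± s.e.m.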

U-937 [15] = assay: Induction of apoptosis in p53 null human U937 cells assessed as increase in Bim EL expression level by measuring ratio of Bim EL to beta-actin level at 2 uM after 24 hrs by Western blot analysis relative to control; format: functional; outline: as §2
U-937 [16] = assay: Cytotoxicity against p53 null human U937 cells assessed as decrease in cell viability at 0.5 to 5 uM after 24 hrs by MTT assay; format: functional, cell-based; outline: as §3
MOLM-13 [17] = assay: Induction of apoptosis in human MOLM13 cells harboring wild type p53/FLT3-ITD mutant at 2 uM after 24 hrs by annexin V-FITC/PI staining based flow cytometry; format: functional
Outline: (§4)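 Cells treated 24 h, single agents or SAHA+PL at 1:1 (each drug at the stated concentration). Annexin V-FITC/PI kit staining, then flow cytometry, reported as % Annexin V+ cells. Three independent experiments in triplicate, with data from one representative experiment. DMSO <0.1% vehicle control.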

[18] = Stability of the compound in human U937 cell lysate at 50 uM incubated for 1.5 hrs in presence of GSH by HPLC analysis; format: ADME, cell-based; details: u-937, 1.5 h
MOLM-13 [19] = assay: Induction of apoptosis in human MOLM13 cells harboring wild type p53/FLT3-ITD mutant at 1 uM after 24 hrs by annexin V-FITC/PI staining based flow cytometry; format: functional; outline: as §4
U-937 [20] = assay: Induction of apoptosis in p53 null human U937 cells at 2 uM after 24 hrs by annexin V-FITC/PI staining based flow cytometry; format: functional
Outline: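 Human U937 AML cells (p53 null) in RPMI 1640 with 10% FBS, 2 mM L-glutamine, penicillin/streptomycin, 37 °C, 5% CO2. Exposed 24 h to compound alone or with SAHA; vehicle DMSO < 0.1% v/v. Annexin V-FITC/PI staining and flow cytometry, reported as % Annexin V+ cells. Three independent experiments in triplicate; one representative shown. EC50 taken as concentration giving 50% Annexin V+ cells versus vehicle.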

U-937 [21] = assay: Induction of apoptosis in p53 null human U937 cells at 1 uM after 24 hrs by annexin V-FITC/PI staining based flow cytometry; format: functional; outline: as §4

IC50 (MV4-11) [nM] | IC50 (OCI-AML-3) [nM] | IC50 (MOLM-13 [5]) [nM] | IC50 (HL-60 [7]) [nM] | IC50 (HL-60 [10]) [nM] | IC50 (U-937 [12]) [nM] | Compound | IC50 [1] [nM] | Ratio (U-937 [2]) | inhibition (Homo sapiens) | IC50 (CMK [3]) [nM] | IC50 (CMK [4]) [nM] | IC50 [6] [nM] | Activity (MCF-10A) | Ratio (U-937 [8]) | Activity (U-937 [9]) | Ratio (U-937 [11]) | Activity (U-937 [14]) | Ratio (U-937 [15]) | also measured
1440 | 1870 | 1840 | 1780 | 2250 | 2170 | COc1cc(/C=C/C(=O)N2CCC=CC2=O)cc(OC)c1OC [PIPLARTINE] | 3100 | 1 | inactive | 1910 | 2820 | 1620 | Non-Toxic | 1 | inactive | 1 | inactive | 1 | IC50 (HL-60 [13]): 529 nM
230 | 615 | 454 | 357 | 692 | 498 | COc1cc(/C=C/C(=O)N2CCC=CC2=O)cc(OC)c1OCCCCCCC(=O)NO | 385 | 0.6 | Active | 215 | 256 | 185 | Non-Toxic | 0.7 | inactive | 4.5 | Active | 1.8 | Activity (U-937 [16]): Active; Activity (MOLM-13 [17]): 65.9%; Stability [18]: Unstable; Activity (MOLM-13 [19]): 24.6%; Activity (U-937 [20]): 56.9%; Activity (U-937 [21]): 13.7%

From ChEMBL document CHEMBL4000155, “Synthesis and Antileukemic Activities of Piperlongumine and HDAC Inhibitor Hybrids against Acute Myeloid Leukemia Cells” (J Med Chem, 2016)
